For one molecule, Activity and IC50 results are on record in ChEMBL document CHEMBL4334471, “Discovery of 1,8-disubstituted-[1,2,3]triazolo[4,5-c]quinoline derivatives as a new class of Hippo signaling pathway inhibitors” (Bioorg Med Chem Lett, 2019).

Structures are written as SMILES. Some results are limits rather than exact numbers.

In test [1] the target is Dual specificity tyrosine-phosphorylation-regulated kinase 1A (Homo sapiens) (UniProt Q13627). In words: Inhibition of recombinant human DYRK1A assessed as residual activity at 10 uM using RRRFRPASPLRGPP as substrate at 40 mins in presence of [gamma-33ATP] by scintillation counting based radiometry assay relative to control.
For test [2], the species on record is Homo sapiens. In words: Inhibition of recombinant human BRSK2 S251I mutant (2 to end residues) assessed as residual activity at 10 uM using KKLNRTLSFAEPG substrate incubated for 40 mins in presence of [gamma-33ATP] by scintillation counting based radiometry assay relative to control.
In test [3] the test system is Discoidin domain-containing receptor 2 (Homo sapiens), Q16832 [UNDEFINED MUTATION]. In words: Inhibition of recombinant human DDR2 S642A mutant (467 to end residues) assessed as residual activity at 10 uM using KKSRGDYMTMQIG as substrate at 40 mins in presence of [gamma-33ATP] by scintillation counting based radiometry assay relative to control.
Discoidin domain-containing receptor 2 (Homo sapiens), Q16832 [UNDEFINED MUTATION], sequence (Q16832 whole entry, looked up, stated change not applied, the tested form may be a part): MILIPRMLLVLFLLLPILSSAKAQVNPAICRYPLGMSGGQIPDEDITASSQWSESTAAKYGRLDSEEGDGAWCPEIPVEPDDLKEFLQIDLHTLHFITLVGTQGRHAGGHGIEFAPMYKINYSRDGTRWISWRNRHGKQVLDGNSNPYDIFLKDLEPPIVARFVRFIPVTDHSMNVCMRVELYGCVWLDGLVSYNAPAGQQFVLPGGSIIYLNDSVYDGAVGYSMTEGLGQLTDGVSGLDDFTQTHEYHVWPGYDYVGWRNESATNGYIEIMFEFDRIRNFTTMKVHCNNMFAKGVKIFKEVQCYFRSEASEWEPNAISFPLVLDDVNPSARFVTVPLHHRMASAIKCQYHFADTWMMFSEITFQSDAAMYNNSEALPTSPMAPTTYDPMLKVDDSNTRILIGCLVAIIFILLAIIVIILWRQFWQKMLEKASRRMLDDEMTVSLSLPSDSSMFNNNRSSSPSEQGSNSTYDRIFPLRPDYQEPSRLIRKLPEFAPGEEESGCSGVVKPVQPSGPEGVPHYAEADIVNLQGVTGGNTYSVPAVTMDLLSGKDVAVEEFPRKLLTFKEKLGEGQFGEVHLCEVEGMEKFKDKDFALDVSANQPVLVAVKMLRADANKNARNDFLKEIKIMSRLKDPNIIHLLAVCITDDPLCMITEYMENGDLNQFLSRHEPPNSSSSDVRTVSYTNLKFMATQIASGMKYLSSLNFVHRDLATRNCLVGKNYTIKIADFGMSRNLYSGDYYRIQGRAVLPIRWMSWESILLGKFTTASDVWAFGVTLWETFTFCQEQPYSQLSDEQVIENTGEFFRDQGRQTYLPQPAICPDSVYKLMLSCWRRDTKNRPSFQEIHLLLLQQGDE
Test [4] has as its target Insulin receptor-related protein (Homo sapiens) (UniProt P14616). In words: Inhibition of human IRR (943 to 1266 residues) assessed as residual activity at 10 uM using myelin basic protein as substrate after 40 mins by [gamma-33ATP] radiometric assay relative to control.
The species entered for test [5] is Homo sapiens. In words: Inhibition of human MAPK2 assessed as residual activity at 10 uM relative to control.
The target in test [6] is Tyrosine-protein kinase CSK (Homo sapiens) (UniProt P41240). In words: Inhibition of recombinant human CSK assessed as residual activity at 10 uM poly(Glu, Tyr) 4:1 as substrate incubated 40 mins in presence of [gamma-33ATP] by scintillation counting based radiometry assay relative to control.
Tyrosine-protein kinase CSK (Homo sapiens), sequence (P41240 2-450 limits assumed): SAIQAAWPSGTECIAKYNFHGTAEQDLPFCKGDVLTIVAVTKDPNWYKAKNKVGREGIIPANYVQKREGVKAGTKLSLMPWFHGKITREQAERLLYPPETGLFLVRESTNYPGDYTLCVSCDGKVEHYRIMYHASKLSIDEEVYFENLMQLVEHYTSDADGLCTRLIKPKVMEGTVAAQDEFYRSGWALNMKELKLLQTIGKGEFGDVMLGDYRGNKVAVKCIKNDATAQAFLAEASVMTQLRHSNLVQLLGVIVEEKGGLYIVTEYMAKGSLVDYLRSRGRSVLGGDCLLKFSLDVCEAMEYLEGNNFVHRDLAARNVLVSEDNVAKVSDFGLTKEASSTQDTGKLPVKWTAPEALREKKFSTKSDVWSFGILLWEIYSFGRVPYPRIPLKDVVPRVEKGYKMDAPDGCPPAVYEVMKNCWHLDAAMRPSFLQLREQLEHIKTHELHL
For test [7], the target named is Serine/threonine-protein kinase 4 (Homo sapiens, UniProt Q13043). Kind of test: Inhibition of recombinant full-length human MST1 assessed as residual activity using KKSRGDYMTMQIG as substrate measured after 40 mins in presence of [gamma33P]ATP by scintillation counting based radiometry assay. The method, boiled down: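 Outsourced kinase profiling of MST1 by a commercial service (Eurofins); activity reported as mean ± SEM of 2 replicates.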
Serine/threonine-protein kinase 4, sequence (Q13043 whole entry): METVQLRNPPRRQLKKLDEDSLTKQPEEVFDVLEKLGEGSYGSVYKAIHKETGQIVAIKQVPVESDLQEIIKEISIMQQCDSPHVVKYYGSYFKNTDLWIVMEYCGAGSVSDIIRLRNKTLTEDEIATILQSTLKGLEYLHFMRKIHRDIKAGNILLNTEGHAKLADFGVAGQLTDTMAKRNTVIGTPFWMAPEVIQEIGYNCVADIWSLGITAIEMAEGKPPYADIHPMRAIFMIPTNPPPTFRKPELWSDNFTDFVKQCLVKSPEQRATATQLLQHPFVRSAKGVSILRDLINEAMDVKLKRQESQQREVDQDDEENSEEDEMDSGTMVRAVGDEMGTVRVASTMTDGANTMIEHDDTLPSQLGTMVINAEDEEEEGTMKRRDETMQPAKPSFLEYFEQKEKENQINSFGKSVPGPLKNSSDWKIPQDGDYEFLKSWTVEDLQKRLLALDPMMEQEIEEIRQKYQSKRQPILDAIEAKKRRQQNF

Test [8] concerns the target Serine/threonine-protein kinase Nek1 (Homo sapiens) (UniProt Q96PY6). In words: Inhibition of recombinant human NEK1 (1 to 505 residues) assessed as residual activity at 10 uM using RLGRDKYKTLRQI as substrate measured after 40 mins in presence of [gamma33P]ATP by scintillation counting based radiometry assay relative to control.
Test [9] addresses Bone morphogenetic protein receptor type-2 (Homo sapiens) (UniProt Q13873). In words: Inhibition of recombinant human BMPR2 (172 to 734 residues) assessed as residual activity at 10 uM using myelin basic protein as substrate incubated for 120 mins in presence of [gamma-33ATP] by scintillation counting based radiometry assay relative to control.
Test [10] addresses Casein kinase I isoform epsilon (Homo sapiens) (UniProt P49674). In words: Inhibition of recombinant human CK1epsilon assessed as residual activity at 10 uM using KRRRALS(p)VASLPGL as substrate incubated for 120 mins in presence of [gamma-33ATP] by scintillation counting based radiometry assay relative to control.
The target of test [11] is Serine/threonine-protein kinase PRP4 homolog (Homo sapiens) (UniProt Q13523). In words: Inhibition of recombinant human PRP4 (663 to end residues) assessed as residual activity at 10 uM using casein as substrate incubated for 40 mins in presence of [gamma33P]ATP by scintillation counting based radiometry assay relative to control.
Test [12] deals with Serine/threonine-protein kinase PAK 3 (Homo sapiens) (UniProt O75914). In words: Inhibition of recombinant full-length human PAK3 assessed as residual activity at 10 uM using RRRLSFAEPG as substrate measured after 40 mins in presence of [gamma33P]ATP by scintillation counting based radiometry assay relative to control.
Serine/threonine-protein kinase PAK 3 (Homo sapiens), sequence (O75914 whole entry, looked up): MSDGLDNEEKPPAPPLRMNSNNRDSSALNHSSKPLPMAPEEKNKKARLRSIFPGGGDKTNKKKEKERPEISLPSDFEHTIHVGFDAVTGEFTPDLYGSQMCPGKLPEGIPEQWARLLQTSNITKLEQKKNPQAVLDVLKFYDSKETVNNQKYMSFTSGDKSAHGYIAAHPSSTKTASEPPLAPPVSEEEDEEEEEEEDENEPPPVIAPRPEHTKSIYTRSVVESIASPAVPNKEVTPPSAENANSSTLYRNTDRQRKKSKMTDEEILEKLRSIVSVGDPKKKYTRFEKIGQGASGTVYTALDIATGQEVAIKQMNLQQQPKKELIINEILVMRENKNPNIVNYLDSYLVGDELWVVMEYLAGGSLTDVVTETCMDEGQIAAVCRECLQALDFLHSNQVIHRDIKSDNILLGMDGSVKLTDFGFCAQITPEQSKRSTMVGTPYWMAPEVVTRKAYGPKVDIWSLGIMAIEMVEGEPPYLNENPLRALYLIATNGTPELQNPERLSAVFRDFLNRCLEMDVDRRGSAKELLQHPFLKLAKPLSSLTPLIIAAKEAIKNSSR
Test [13] relates to RAC-gamma serine/threonine-protein kinase (Homo sapiens), Q9Y243 [S472D]. In words: Inhibition of recombinant human PKBgamma S472D mutant (117 to end residues) assessed as residual activity at 10 uM using GRPRTSSFAEGKK as substrate incubated for 40 mins in presence of [gamma33P]ATP by scintillation counting based radiometry assay relative to control.
RAC-gamma serine/threonine-protein kinase (Homo sapiens), Q9Y243 [S472D], sequence (Q9Y243 whole entry S472D): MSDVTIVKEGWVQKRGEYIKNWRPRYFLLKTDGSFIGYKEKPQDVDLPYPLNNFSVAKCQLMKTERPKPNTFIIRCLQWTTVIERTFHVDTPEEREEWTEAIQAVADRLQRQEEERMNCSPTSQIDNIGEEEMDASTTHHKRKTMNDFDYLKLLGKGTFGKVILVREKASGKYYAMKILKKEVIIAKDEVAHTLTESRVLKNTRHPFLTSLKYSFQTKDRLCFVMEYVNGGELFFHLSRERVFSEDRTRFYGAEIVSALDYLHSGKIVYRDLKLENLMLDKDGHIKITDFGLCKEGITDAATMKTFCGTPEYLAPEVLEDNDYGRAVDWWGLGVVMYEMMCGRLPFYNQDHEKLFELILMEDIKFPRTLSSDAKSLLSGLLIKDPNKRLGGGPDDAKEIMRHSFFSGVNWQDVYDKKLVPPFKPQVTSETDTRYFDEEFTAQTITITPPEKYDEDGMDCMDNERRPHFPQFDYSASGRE
Test [14] deals with Epidermal growth factor receptor (Homo sapiens), P00533 [L861Q]. In words: Inhibition of recombinant human EGFR L861Q mutant (696 to end residues) assessed as residual activity at 10 uM using poly(Glu, Tyr) 4:1 as substrate at 40 mins in presence of [gamma-33ATP] by scintillation counting based radiometry assay relative to control.
The target of test [15] is Tyrosine-protein kinase Lyn (Homo sapiens) (UniProt P07948). In words: Inhibition of recombinant human Lyn assessed as residual activity at 10 uM using poly(Glu, Tyr) 4:1 as substrate after 40 mins in presence of [gamma-33ATP] by scintillation counting based radiometry assay relative to control.
Test [16] has as its system Receptor-type tyrosine-protein kinase FLT3 (Homo sapiens), P36888 [D835Y]. Kind of test: Inhibition of recombinant human FLT3 D835Y mutant (564 to end residues) assessed as residual activity at 10 uM using EAIYAAPFAKKK as substrate at 40 mins in presence of [gamma-33ATP] by scintillation counting based radiometry assay relative to control.
For test [17], the species on record is Mus musculus. In words: Inhibition of mouse ABL1 L782P/G784R/W785L/L786V mutant (27 to end residues) at 10 uM using EAIYAAPFAKKK as substrate incubated for 40 mins in presence of [gamma-33ATP] by scintillation counting based radiometry assay relative to control. Also noted: scale not given: the % may be the effect or the level left.
Test [18] has as its target Phosphatidylinositol 4-phosphate 5-kinase type-1 alpha (Homo sapiens) (UniProt Q99755). In words: Inhibition of recombinant full-length human PIP5K1alpha assessed as residual activity at 10 uM using phosphatidylinositol 5-phosphate as substrate by HTRF assay relative to control.
Test [19] concerns Ribosomal protein S6 kinase alpha-1 (Rattus norvegicus), Q63531 [S637N,G697A]. Kind of test: Inhibition of recombinant full length rat Rsk1 S637N/G697A mutant assessed as residual activity at 10 uM using KKKNRTLSVA as substrate incubated for 40 mins in presence of [gamma33P]ATP by scintillation counting based radiometry assay relative to control.
Test [20] is filed under the species Homo sapiens. In words: Inhibition of recombinant full length human PKBalpha S478G mutant assessed as residual activity at 10 uM using GRPRTSSFAEGKK as substrate incubated for 40 mins in presence of [gamma33P]ATP by scintillation counting based radiometry assay relative to control.
Test [21] relates to Tyrosine-protein kinase ABL1 (Homo sapiens), P00519 [Q252H]. Kind of test: Inhibition of human ABL1 Q252H mutant (27 to end residues) assessed as residual activity at 10 uM using EAIYAAPFAKKK as substrate incubated for 40 mins in presence of [gamma-33ATP] by scintillation counting based radiometry assay relative to control.

Serine/threonine-protein kinase Nek1 (Homo sapiens), sequence (Q96PY6 whole entry, the tested form may be a part): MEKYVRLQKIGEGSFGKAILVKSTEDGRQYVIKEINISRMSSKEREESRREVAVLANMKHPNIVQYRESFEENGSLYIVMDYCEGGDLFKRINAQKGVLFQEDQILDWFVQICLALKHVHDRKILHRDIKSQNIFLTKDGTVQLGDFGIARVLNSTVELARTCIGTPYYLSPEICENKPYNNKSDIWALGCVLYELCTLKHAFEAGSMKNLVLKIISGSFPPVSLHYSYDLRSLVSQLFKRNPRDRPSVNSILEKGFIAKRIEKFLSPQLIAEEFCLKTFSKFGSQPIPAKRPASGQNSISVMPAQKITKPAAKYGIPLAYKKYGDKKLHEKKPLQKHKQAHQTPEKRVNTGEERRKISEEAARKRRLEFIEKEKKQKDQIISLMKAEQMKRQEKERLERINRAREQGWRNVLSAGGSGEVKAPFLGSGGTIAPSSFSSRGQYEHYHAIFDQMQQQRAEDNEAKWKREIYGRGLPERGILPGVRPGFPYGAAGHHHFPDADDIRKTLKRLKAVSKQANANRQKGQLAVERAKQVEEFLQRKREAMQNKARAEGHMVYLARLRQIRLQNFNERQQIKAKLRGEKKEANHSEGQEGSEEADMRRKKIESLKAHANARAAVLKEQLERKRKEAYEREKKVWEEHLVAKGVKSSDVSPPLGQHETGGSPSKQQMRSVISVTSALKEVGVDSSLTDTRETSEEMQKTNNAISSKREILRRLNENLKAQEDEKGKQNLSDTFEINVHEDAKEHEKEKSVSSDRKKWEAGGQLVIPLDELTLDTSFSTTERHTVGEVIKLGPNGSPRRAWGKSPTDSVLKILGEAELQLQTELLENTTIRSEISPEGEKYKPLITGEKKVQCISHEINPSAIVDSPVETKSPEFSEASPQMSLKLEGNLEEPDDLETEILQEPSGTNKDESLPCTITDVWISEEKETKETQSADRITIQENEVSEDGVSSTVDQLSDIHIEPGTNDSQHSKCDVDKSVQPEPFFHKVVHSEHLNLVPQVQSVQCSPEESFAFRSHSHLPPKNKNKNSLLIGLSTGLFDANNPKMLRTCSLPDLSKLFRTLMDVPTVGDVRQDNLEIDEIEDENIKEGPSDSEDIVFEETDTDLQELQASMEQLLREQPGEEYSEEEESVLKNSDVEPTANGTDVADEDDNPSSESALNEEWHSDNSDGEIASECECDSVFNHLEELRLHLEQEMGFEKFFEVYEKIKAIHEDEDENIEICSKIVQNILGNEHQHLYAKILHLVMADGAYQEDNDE
Phosphatidylinositol 4-phosphate 5-kinase type-1 alpha (Homo sapiens), sequence (Q99755 whole entry): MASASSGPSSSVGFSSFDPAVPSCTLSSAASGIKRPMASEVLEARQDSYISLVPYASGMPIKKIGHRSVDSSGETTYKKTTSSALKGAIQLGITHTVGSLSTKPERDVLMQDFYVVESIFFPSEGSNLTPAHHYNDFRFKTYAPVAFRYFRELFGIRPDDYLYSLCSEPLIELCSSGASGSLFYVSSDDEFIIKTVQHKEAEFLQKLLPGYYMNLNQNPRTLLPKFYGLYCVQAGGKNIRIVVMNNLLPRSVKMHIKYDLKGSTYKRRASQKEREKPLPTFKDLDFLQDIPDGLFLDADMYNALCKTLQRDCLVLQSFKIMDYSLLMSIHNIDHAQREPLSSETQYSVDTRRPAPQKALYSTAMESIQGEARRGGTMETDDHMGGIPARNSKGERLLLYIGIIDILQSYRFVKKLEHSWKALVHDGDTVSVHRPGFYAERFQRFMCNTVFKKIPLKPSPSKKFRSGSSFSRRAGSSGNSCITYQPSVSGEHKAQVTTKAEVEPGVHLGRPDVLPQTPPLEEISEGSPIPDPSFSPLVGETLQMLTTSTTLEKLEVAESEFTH

In general, IC50 refers to the concentration at which inhibition is half-maximal. For `C[C@@H](c1ccccc1)n1nnc2cnc3ccc(-c4cnc5[nH]ccc5c4)cc3c21`, the Activity came to 63% in test [1]; 77% in test [2]; 35% in [3]; 86% in [4]; 93% in test [5]; 74% in test [6]. Moreover, the Activity in test [8] came out at 23%; in test [9] it was 80%; in [10] it was 32%; in test [11] it was 86%; in test [12], 136%; in test [13], 48%. Moreover, the Activity in test [14] is 70%; in test [15], 3%; in test [16] it was 42%; in test [17], 0%; in test [18], 73 to 83%; in test [19], 71%. Moreover, the results for the Activity in [20] and in test [21] were 80% and 1%, respectively. In addition, the IC50 in test [7] was over 10 µM.
